{
  "source": "BindingDB's records for doi:10.1021/jm00151a016",
  "about": "(1986)",
  "key": {"Vasopressin V2 receptor": {"biological_target": "Vasopressin V2 receptor (Bos taurus, UniProt P48044)", "sequence (P48044 whole entry)": "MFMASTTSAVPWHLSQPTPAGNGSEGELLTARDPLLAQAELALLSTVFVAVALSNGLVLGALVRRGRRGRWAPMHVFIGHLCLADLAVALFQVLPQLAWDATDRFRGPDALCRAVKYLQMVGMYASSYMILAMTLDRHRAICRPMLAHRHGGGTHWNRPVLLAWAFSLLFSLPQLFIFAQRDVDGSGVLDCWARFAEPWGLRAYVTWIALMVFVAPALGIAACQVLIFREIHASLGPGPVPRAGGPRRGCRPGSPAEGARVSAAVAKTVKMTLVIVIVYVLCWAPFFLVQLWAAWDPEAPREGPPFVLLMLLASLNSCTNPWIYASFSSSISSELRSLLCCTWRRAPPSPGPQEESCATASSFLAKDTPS", "assay": "ChEBML_214690", "description": "Binding affinity against plasma membrane from bovine kidney inner medulla using [3H]AVP as a radioligand"}, "[1]": {"biological_target": "Vasopressin V1a/V1b receptor (Rattus norvegicus, UniProt P30560+P48974)", "sequence (P30560 whole entry)": "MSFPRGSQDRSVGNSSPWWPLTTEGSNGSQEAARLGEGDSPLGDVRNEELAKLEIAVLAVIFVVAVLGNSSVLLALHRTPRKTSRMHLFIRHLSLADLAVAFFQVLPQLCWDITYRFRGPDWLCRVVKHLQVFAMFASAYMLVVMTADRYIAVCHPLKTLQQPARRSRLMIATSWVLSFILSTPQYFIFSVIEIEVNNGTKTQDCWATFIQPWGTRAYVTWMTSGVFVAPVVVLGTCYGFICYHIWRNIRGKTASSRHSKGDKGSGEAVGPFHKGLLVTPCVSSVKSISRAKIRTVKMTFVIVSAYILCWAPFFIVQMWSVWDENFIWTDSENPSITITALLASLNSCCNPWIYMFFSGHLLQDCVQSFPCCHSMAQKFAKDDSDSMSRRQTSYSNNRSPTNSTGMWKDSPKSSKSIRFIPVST", "sequence (P48974 whole entry)": "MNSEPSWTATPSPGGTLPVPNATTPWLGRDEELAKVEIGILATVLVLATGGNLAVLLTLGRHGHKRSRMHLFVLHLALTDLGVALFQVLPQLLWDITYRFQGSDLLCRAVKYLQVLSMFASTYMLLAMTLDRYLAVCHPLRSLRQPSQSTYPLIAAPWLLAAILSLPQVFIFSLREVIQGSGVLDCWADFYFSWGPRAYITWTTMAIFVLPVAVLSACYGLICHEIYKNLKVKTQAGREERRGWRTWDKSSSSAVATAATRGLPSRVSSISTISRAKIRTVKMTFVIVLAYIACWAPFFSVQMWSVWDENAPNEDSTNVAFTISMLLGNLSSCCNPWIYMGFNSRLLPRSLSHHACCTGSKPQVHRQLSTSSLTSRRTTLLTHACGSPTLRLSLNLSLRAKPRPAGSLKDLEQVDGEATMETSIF", "assay": "Binding affinity against plasma membrane from rat liver using [3H]-AVP as a radioligand", "procedure,_shortened": "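Competition binding with [3H]AVP to plasma membranes, 30 min incubation; for rat liver membranes the standard medium included bacitracin (1 mg/mL). Apparent KD and slope factor b from weighted nonlinear least-squares fit of displacement curves to logistic curves; [3H]AVP parameters from direct binding. Mean ±SE of two experiments.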"}},
  "note": "Positions of bridges follow the written chain, without caps; N, C: chain ends. Non-standard residues stand in square brackets, D forms with d. Residues, ends and D or L forms follow the SMILES beside them. NMeA = CN[C@@H](C)C(=O)O; Sar = CNCC(=O)O",
  "data": [
    {"smiles": "CC(C)[C@H]1NC(=O)[C@H](Cc2ccccc2)NC(=O)[C@@H](Cc2ccc(O)cc2)NC(=O)CCSSC[C@@H](C(=O)N(C)[C@@H](C)C(=O)N[C@@H](CCCN=C(N)N)C(=O)NCC(N)=O)NC(=O)[C@H](CC(N)=O)NC1=O", "values": [
      {"measurement": "Kd", "setting": "Vasopressin V2 receptor", "result": 0.0094, "unit": "µM"}
    ]},
    {"smiles": "C[C@@H](C(=O)N[C@@H](CCCN=C(N)N)C(=O)NCC(N)=O)N(C)C(=O)[C@@H]1CSSC[C@H](N)C(=O)N[C@@H](Cc2ccccc2)C(=O)N[C@@H](Cc2ccccc2)C(=O)N[C@@H](CCC(N)=O)C(=O)N[C@@H](CC(N)=O)C(=O)N1", "note": "(H-CFFQNC[NMeA]RG-NH2; disulfide 1-6)", "values": [
      {"measurement": "Kd", "setting": "[1]", "result": 0.11, "unit": "µM"}
    ]},
    {"smiles": "CC(C)[C@@H]1NC(=O)[C@H](Cc2ccccc2)NC(=O)[C@H](Cc2ccc(O)cc2)NC(=O)[C@@H](N)CSSC[C@@H](C(=O)N(C)CC(=O)N[C@@H](CCCNC(=N)N)C(=O)NCC(N)=O)NC(=O)[C@H](CC(N)=O)NC1=O", "note": "(H-CYFVNC[Sar]RG-NH2; disulfide 1-6)", "values": [
      {"measurement": "Kd", "setting": "[1]", "result": 0.11, "unit": "µM"},
      {"measurement": "Kd", "setting": "Vasopressin V2 receptor", "result": 0.0094, "unit": "µM"}
    ]}
  ]
}
